Assay results pooled from the literature.
Lines come from different studies, so protocols differ.
Target: Cyclin-dependent kinase 2 (CDK2, Homo sapiens, UniProt P24941)
Method: competition with immobilised ligand

SMILES	assay	conditions	remaining binding [%]
C[C@H](c1ccc(F)cc1)N(Cc1cccc(C(=O)O)c1)C(=O)c1cnc2ccccc2c1	cell-free assay	1 µM	100
c1cncc(-c2cccc(Nc3nccc(NC4CCCCC4)n3)c2)c1	binding	10 µM	81
Nc1ncc2c(n1)-c1c([nH]c3ccc(C#CC4CC4)cc13)CCCC2	binding	1 µM	85
CO[C@H]1CC[C@H](CNc2ccc(S(=O)(=O)NC(=O)c3ccc(N4CCN(CC5=C(c6ccc(Cl)cc6)CC(C)(C)CC5)CC4)cc3Oc3cnc4[nH]ccc4c3)cc2[N+](=O)[O-])CC1	cell-free assay	1 µM	100
F[C@@H]1CCN(c2nccc(-c3cnn4ncccc34)n2)C1	binding	1 µM	100
O=C(c1ccc(Nc2nccc(-c3cc4ccccc4s3)n2)cc1)N1CCC(N2CCCC2)CC1	binding	1 µM	84
O=C(O)c1cc(-c2ccc(C3CCNCC3)cc2)c2ccc(-c3ccc(C(F)(F)F)cc3)cc2c1	cell-free assay	1 µM	100
C[C@@H]1CN(c2ccc3ncc(-c4ccc5[nH]nc(C6CC6)c5c4)n3n2)C[C@H](C)O1	binding	50 nM	100
O=S(=O)(NC1CCC(c2cc(F)ccc2F)(S(=O)(=O)c2ccc(Cl)cc2)CC1)C(F)(F)F (stereo not shown)	cell-free assay	1 µM	100
COc1cnc(Nc2cccc(S(N)(=O)=O)c2)nc1N1CCN(c2ccccc2)CC1	binding	1 µM	98
O=C(NCC1CCOCC1)c1n[nH]cc1NC(=O)c1c(F)cccc1F	binding	1 µM	49
Cn1nc(C(F)(F)F)cc1-c1cnc(N2CCc3cc(S(=O)(=O)Nc4c(F)cc(Cl)cc4F)cc(N4CCCC4=O)c32)nc1	cell-free assay	1 µM	100
O=C(NCCCN1CCOCC1)c1ccc(Nc2ncc(Cl)c(-c3ccc(Cl)s3)n2)cc1	binding	1 µM	62
FC(F)(F)Oc1cccc(-c2cnc3ccc(-c4ccncc4)nn23)c1	cell-free assay	5 µM	81
O=C(NCCCN1CCOCC1)c1ccc(Nc2nccc(-c3cc4ccccc4s3)n2)cc1	binding	1 µM	66
CC(C)(C)c1ccc(-c2nc(CBr)nn2-c2cccc(O)c2)cc1	cell-free assay	10 µM	90
